This is an account of results in ChEMBL document CHEMBL1255191, “Design and synthesis of hydroxyethylamine (HEA) BACE-1 inhibitors: structure-activity relationship of the aryl region” (Bioorg Med Chem Lett, 2010).

Series [1] in a line: Lipophilicity, log P of the compound. Format: physicochemical. To be noted: octanol/water.
In series [2] the target is T1, Beta-secretase 1 (Homo sapiens, UniProt P56817). Briefly: Inhibition of BACE1 in HEK293 cells. Format: cell-based.
A short description of series [3]: Apparent permeability across MDCK2 cells. Format: ADME, cell-based, Canis lupus familiaris, MDCK-II. To be noted: dog, MDCK.
For series [4], the target named is T1, Beta-secretase 1. Briefly: Inhibition of BACE1. Summed up:
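Recombinant BACE from E. coli; compounds serially diluted in DMSO, preincubated with enzyme 20 min at room temperature in 100 mM sodium acetate, 0.001% Tween-20, pH 4.5. Biotinylated Swedish-mutant APP peptide with C-terminal Oregon Green added; 3 h at 37 °C.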

In series [5] the target is Cathepsin D (Homo sapiens, UniProt P07339). Briefly: Inhibition of cathepsin D. To be noted: read-out: IC50. Summed up:
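Cathepsin-D at 0.6 nM final in 100 mM sodium acetate pH 4.5; compounds three-fold serially diluted in DMSO, then diluted 33× in buffer, preincubated with enzyme 30 min. Biotinylated peptide substrate with C-terminal Oregon Green started reaction, 110 min at 37 °C. Quenched with streptavidin in 200 mM sodium phosphate pH 7.5; fluorescence polarization read, cleavage lowering polarization.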

A short description of series [6]: […] constant pKa of the compound. Conditions: read-out: pKa. Format: physicochemical. The method in brief: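 pKa measured by capillary electrophoresis.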

T1 sequence (P56817 whole entry): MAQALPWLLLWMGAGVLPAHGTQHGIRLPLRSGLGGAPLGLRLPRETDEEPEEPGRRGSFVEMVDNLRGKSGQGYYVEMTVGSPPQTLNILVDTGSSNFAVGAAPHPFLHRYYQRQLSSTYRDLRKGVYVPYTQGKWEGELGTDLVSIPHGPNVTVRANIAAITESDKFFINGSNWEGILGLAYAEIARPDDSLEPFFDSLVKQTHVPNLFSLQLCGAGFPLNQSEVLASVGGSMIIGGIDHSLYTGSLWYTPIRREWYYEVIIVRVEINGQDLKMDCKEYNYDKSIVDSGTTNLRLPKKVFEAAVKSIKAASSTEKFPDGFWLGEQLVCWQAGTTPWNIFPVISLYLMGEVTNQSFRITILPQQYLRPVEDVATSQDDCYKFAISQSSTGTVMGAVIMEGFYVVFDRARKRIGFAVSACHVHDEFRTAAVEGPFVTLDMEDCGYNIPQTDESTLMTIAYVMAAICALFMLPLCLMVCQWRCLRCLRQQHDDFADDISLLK
Chain of Cathepsin D (P07339 65-162 limits assumed): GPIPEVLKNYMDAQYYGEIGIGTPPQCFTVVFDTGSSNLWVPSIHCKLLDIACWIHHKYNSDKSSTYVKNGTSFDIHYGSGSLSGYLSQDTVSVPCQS
Chain of Cathepsin D (P07339 169-412 limits assumed): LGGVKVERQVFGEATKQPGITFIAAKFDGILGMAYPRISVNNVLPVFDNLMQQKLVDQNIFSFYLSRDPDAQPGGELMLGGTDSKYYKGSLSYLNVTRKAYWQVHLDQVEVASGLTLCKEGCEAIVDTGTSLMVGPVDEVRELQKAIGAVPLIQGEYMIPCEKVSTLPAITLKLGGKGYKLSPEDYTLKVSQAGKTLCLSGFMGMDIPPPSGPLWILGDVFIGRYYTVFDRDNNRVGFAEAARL

For orientation: logP means a log measure of how a compound divides between an organic and an aqueous phase. A low value points to lower lipophilicity. As a reminder, the Papp is a coefficient for how fast a substance crosses the barrier. By IC50 is commonly meant the concentration needed to halve the response being measured. The term pKa denotes the pH at which an ionisable group is half protonated. `CC(=O)N[C@@H](Cc1cc(F)cc(F)c1)[C@H](O)CNC1(c2cc(CC(C)(C)C)no2)CCCCC1` yielded a logP in series [1] of 4.2. Further, in series [2], the ED50 worked out at 88 nM. Besides, in series [3], the Papp was determined as 18 ×10⁻⁶ cm/s. In addition, the IC50 in series [4] worked out at 139 nM; in series [5], 14 nM. Moreover, the pKa in series [6] is 6.4.
